Screening results: PubChem BioAssay, several laboratories
Beta apoptosis – beta cell apoptosis inhibition; INS-1E cytokine-induced death, ATP luminescence, 48 h; percent of positive-control rescue, neutral wells zero; protection from apoptosis, % (concentration not given with the values); 300,000 compounds, 0.8% hits;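 active = Every replicate reaches about 75%, or at least half do and their mean reaches it too, limit read from the data; inconclusive = At least half of replicates reach the limit but their mean does not; inactive = Under half of replicates reach the limit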;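 note: higher means more ATP so stronger rescue from cytokine killing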
KLF5 inh – kruppel-like factor 5 inhibition; AID 1700; DLD-1 KLF5 promoter-luciferase reporter, luminescence; inhibition, % at 5 µM; 290,000 compounds, 0.23% hits;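 active = inhibition above a per-plate limit of that plate's mean compound inhibition plus 3 SD, cut at about 60% in these data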;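 note: higher means less KLF5 promoter-driven luciferase light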
T cruzi repl – blocks replication of Trypanosoma cruzi; T. cruzi beta-gal in NIH3T3, luminescence, 90 h; inhibition, % (no concentration beside the values); 300,000 compounds, 1.4% hits; AID 1885;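 active = mean inhibition across valid replicates above about 55%, limit read from the data; inconclusive = mean below that limit but half or more replicates reach it; inactive = mean below it, under half of replicates reach it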;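 note: signal also drops with host cell toxicity which is not excluded here; higher percent means less beta-gal luminescence so fewer parasites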
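System: mouse NIH/3T3 fibroblasts infected with β-gal-expressing T. cruzi Tulahuen C4 / Input: NIH/3T3 cells, 5,000 per well / Buffer or medium: Low-serum DMEM with 2% FBS / Probe or stimulus: 5000 reporter trypomastigotes per well / Schedule: ≥90 h infection period, 3 h prior cell attachment / Measured by: GalScreen luminescence, 60 min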
HIF act – HIF pathway transcriptional activation; U2OS HRE-luciferase reporter, luminescence; normalized: DMSO 0%, desferrioxamine 100%; AID 1910; activation, % at 7.5 µM (by protocol); 300,000 compounds, 0.32% hits;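 active = mean activation of at least 10% of the iron chelator positive control signal, with at least half of replicates also reaching 10%; inconclusive = mean and replicate majority disagree about reaching 10%; inactive = mean and most replicates under 10%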
Bfl-1 A1 inh – inhibitors of the anti-apoptotic protein A1, read as caspase activation; MEF A1-2A-BIM cells, Caspase-Glo 3/7 luminescence, 3 h; percent of clofoctol response, vehicle zero; caspase activation, % (no concentration beside the values); 330,000 compounds, 0.066% hits;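 active = over half of replicate activation scores above 10%, or exactly half above 10 with the replicate mean above 10; inconclusive = replicate mean below 10 yet half the replicates above 10; inactive = over half of replicates below 10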
Numbers stand for hits; – = inactive; ? = inconclusive; · = no result shown. Hits are enriched below; roughly 2.3% of the tested compounds scored in any of these assays.

SMILES | Beta apoptosis | KLF5 inh | T cruzi repl | HIF act | Bfl-1 A1 inh
C/C=C(\C)CN1CCC(n2nccc2NC(=O)c2ccc(OC)cc2)CC1 | – | – | 66 | – | –
CC(Nc1nc(N2CCCCC2)nc2ccccc12)c1ccccc1 (stereo unspecified) | – | – | 64 | – | ·
CCc1cccc(C)c1NC(=O)C1CC(=O)N(C2CCCC2)C1 (stereo unspecified) | – | · | · | · | –
CC(Nc1nc(-c2ccccc2)nc2ccccc12)c1ccccc1 (stereo unspecified) | – | – | – | – | –
N#Cc1ccc(C(CC(=O)O)N2Cc3ccccc3C2=O)cc1 (stereo unspecified) | – | – | – | – | –
COc1cc2c(O)c3c(c(-c4ccc5c(c4)OCO5)c2cc1OC)C(=O)OC3 | – | – | 57.2 | – | –
O=C(COc1ccc(C(=O)NCCN2CCOCC2)cc1)Nc1cccc(C(F)(F)F)c1 | – | · | – | – | –
Cc1ccc(OCC(=O)N/N=C/c2ccc([N+](=O)[O-])o2)cc1 | – | – | 66 | – | –
O=C(Nc1ccc(Cl)cc1)C1C2CCCCC21 (stereo unspecified) | – | – | – | – | –
S=c1[nH]nc(-c2ccco2)n1-c1ccc(Br)cc1 | – | · | · | – | –
NS(=O)(=O)c1cccc(Nc2nc3ccccc3nc2NS(=O)(=O)c2ccc(Cl)cc2)c1 | – | · | · | · | –
COc1cc(C(=O)NNC(=S)NC(=O)c2ccc(F)cc2)cc(OC)c1OC | – | – | 65 | – | –
O=C1C(NS(=O)(=O)c2cccs2)=C(N2CCOCC2)C(=O)c2ccccc21 | – | – | – | – | –
Cc1cccc(S(=O)(=O)c2c(N)n(/N=C/c3ccco3)c3nc4ccccc4nc23)c1 | – | – | 57 | – | –
C/C(N)=C(/C#N)C(=O)CSc1nc(-c2ccccc2)c(-c2ccccc2)o1 | · | – | 59.4 | – | –
Cc1ccc(CNc2nc(-c3cccnc3)nc3ccccc23)cc1 | – | – | ? | – | –
CN(Cc1ccc(OCC(O)CN(C)Cc2ccccc2)cc1)Cc1nccn1C (stereo unspecified) | – | – | – | – | –
Cc1cc(OC(C)C(=O)NCCCN2CCOCC2)c2c(C)c(C)c(=O)oc2c1 (stereo unspecified) | – | – | – | – | –
CCCn1c(=O)n(C)c(=O)c2c(SCC(=O)NC34CC5CC(CC(C5)C3)C4)nc(CC(C)C)nc21 | – | – | 69 | – | –
O=C(Cc1ccc([N+](=O)[O-])cc1)Nc1cccnc1 | 81 | – | – | – | –
COc1cc(NC(=O)c2cc(S(=O)(=O)N3CCCCC3)c[nH]2)cc(OC)c1 | – | – | – | – | –
COC(=O)/C(=C\c1ccc([N+](=O)[O-])o1)NC(=O)c1ccccc1 | – | – | – | – | –
COc1ccc(/C=N/NC(=O)c2nc(-c3ccccc3)n(-c3ccccc3)n2)c(O)c1 | 103.0 | – | – | 19.5 | –
CC(NC(=O)CN(c1cccc(C(F)(F)F)c1)S(C)(=O)=O)c1ccccc1 (stereo unspecified) | – | – | – | – | –
O=C(CNc1ccc2ccccc2c1)N/N=C/c1ccc([N+](=O)[O-])o1 | – | – | 68 | – | –
SMILES | Beta apoptosis | KLF5 inh | T cruzi repl | HIF act | Bfl-1 A1 inh
NC(=O)CC(NC(=O)Cc1cccc2ccccc12)c1ccc(NCCCN2CCCC2=O)c([N+](=O)[O-])c1 (stereo unspecified) | – | – | – | – | –
CC(C)N(Cc1nc(-c2ccc(Cl)cc2)no1)C(=O)CN(C)S(=O)(=O)c1ccc(Cl)cc1 | – | – | 55.6 | – | –
CCNC(=O)Nc1cc(S(=O)(=O)Nc2ccc(OC)cc2)ccc1N1CCOCC1 | 88.5 | · | · | · | –
COc1ccc(C2CCCN2CC(O)COc2ccccc2C(C)C)cc1 (stereo unspecified) | – | – | – | – | –
COc1cc(C(C)=O)ccc1OCc1nnc(-c2ccccc2Br)o1 | – | – | – | – | –
Cc1ccc(-c2nn(-c3ccccc3)cc2CNCc2ccccc2)cc1 | – | – | 62 | – | –
CCCCCCCCC/C(=N\O)c1ccccn1 | – | – | 63 | – | –
CC(C)(C)c1cc(C(=O)N/N=C/c2ccccc2O)n(-c2ccccc2)n1 | 85.1 | – | – | – | –
COc1ccc(OC)c(NC(=O)CSc2nnc(-c3ccncc3)s2)c1 | · | – | – | – | –
Cc1nn(Cc2ccc(Cl)cc2Cl)c(Cl)c1/C=N/NC(=O)CNc1cccc(C(F)(F)F)c1 | – | – | 70.6 | – | –
